# Results pooled from the literature.
# Compare with care: the assays were run in different laboratories.
# Target: Tyrosine-protein kinase ITK/TSK (ITK, Homo sapiens, UniProt Q08881)
# Sequence (Q08881 1-620, as in one of the studies): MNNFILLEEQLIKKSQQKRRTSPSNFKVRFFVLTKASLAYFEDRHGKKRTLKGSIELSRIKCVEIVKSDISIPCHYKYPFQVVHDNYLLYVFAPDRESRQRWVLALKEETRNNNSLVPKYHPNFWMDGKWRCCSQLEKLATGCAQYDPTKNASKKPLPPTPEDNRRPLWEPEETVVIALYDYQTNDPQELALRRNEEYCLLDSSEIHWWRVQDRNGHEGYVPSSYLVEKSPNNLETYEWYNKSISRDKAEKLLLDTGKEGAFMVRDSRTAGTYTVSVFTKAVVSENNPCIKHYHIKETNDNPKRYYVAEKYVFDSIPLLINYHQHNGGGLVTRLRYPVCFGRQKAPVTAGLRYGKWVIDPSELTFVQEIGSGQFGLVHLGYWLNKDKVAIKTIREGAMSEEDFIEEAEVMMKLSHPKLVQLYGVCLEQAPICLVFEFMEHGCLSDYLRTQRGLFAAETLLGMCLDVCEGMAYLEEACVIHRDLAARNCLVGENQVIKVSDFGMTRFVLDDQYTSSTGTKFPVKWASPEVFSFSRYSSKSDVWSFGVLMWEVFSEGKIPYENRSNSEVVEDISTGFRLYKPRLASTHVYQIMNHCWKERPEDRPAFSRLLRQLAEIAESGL
SMILES,effect on,action,technique,tested at,endpoint,value
COc1cc2c(N3CCN(C(=O)Nc4ccc(OC(C)C)cc4)CC3)ncnc2cc1OCCCN1CCCCC1,cell-free assay,,,0.5 µM,remaining signal,99%
Cc1ccc(NC(=O)c2ccc(C)c(C(F)(F)F)c2)cc1C#Cc1nn(C2CCC(O)CC2)c2ncnc(N)c12 (stereo not shown),cell-free assay,,,10 µM,remaining signal,102%
Cc1nc(C2CCN(C(=O)c3ccc(OC(F)(F)F)cc3N)CC2)c2ncc(N3CCN(C)CC3)cc2n1,cell-free assay,,competition with immobilised ligand,1 µM,remaining binding,89%
CCCS(=O)(=O)Nc1ccc(F)c(C(=O)c2c[nH]c3ncc(-c4ccc(Cl)cc4)cc23)c1F,enzyme activity,inhibitor,,1 µM,inhibition,< 10%
CNCc1ccccc1-c1csc([C@H](C)Nc2nc(C)nc3cc(OC)c(OC)cc23)c1,cell-free assay,,competition with immobilised ligand,1 µM,remaining binding,100%
CNC(=O)c1cc(Oc2ccc(NC(=O)Nc3ccc(Cl)c(C(F)(F)F)c3)cc2)ccn1,enzyme activity,inhibitor,,0.3 µM,inhibition,-10%
COc1ccc(C(=O)Nc2sc3c(c2C(N)=O)CCCC3)cc1OC,enzyme activity,inhibitor,,0.5 µM,remaining activity,99.6%
c1cnn2ncc(-c3ccnc(N4CCC45COC5)n3)c2c1,binding,,,1 µM,remaining binding,100%
CCN(CC)CCNC(=O)c1c(C)[nH]c(/C=C2\C(=O)Nc3ccc(F)cc32)c1C,enzyme activity,inhibitor,,0.3 µM,inhibition,48%
CCc1ccccc1C(=O)Nc1n[nH]c2c(C)c(F)c(C3C(C#N)=C(C)N(C)C(C)=C3C#N)cc12,cell-free assay,,competition with immobilised ligand,1 µM,remaining binding,86%
CC/C(=N\NC(=O)NCc1cccc(O)c1)c1ccc(O)c(C)c1O,enzyme activity,inhibitor,,0.1 µM,inhibition,3.3%
O=C1NC(=O)c2cc(Nc3ccc(F)cc3)c(Nc3ccc(F)cc3)cc21,cell-free assay,,,0.5 µM,remaining signal,87.3%
CO[C@H]1CC[C@H](CNc2ccc(S(=O)(=O)NC(=O)c3ccc(N4CCN(CC5=C(c6ccc(Cl)cc6)CC(C)(C)CC5)CC4)cc3Oc3cnc4[nH]ccc4c3)cc2[N+](=O)[O-])CC1,cell-free assay,,competition with immobilised ligand,1 µM,remaining binding,87%
Cc1sc(C(=O)NC2COC2)cc1-n1cc(NC(=O)Nc2c(F)cccc2Cl)cn1,enzyme activity,inhibitor,,10 µM,remaining activity,94.4%
Cc1cnc(NC2CCOCC2)nc1-n1cnc(C(=O)NC(CN)c2cc(F)cc(Cl)c2)c1 (stereo not shown),enzyme activity,inhibitor,radiometric,1 µM,remaining activity,92%
COc1cc(C)c(Sc2cnc(NC(=O)c3ccc(N4CCN(CCCCCCCNC(=O)COc5cccc6c5C(=O)N(C5CCC(=O)NC5=O)C6=O)CC4)cc3)s2)cc1C(=O)N1CCN(C(C)=O)CC1 (stereo not shown),binding,,,1 µM,inhibition,> 90%
COc1cccc(CNC(=O)c2nc3scc(COCc4ccc(C(=O)O)cc4)c3c(=O)[nH]2)c1,cell-free assay,,competition with immobilised ligand,1 µM,remaining binding,86.8%
N#CCCc1ccc2c(c1)-c1[nH]c3ccc([N+](=O)[O-])cc3c1CC(=O)N2,cell-free assay,,,0.5 µM,remaining signal,99.9%
CC(C)(O)[C@H]1CC[C@H](Nc2ccc3ncc(-c4cccc(C(F)(F)F)c4)n3n2)CC1,enzyme activity,inhibitor,,1 µM,remaining activity,88.8%
COc1cc2c(Nc3ccc(Br)cc3F)ncnc2cc1OCC1CCN(C)CC1,cell-free assay,,,0.5 µM,remaining signal,101%
CO[C@@H](C)c1c(Nc2ccc([C@H](N(C)C(=O)C3CCS(=O)(=O)CC3)C(F)(F)F)cc2)cnc2cc(Cl)nn12,cell-free assay,,competition with immobilised ligand,1 µM,remaining binding,88%
COc1cc2nccc(Oc3ccc(NC(=O)c4c5n(n(-c6ccc(F)cc6)c4=O)CCCC5)cc3)c2cc1OC,enzyme activity,inhibitor,,0.1 µM,inhibition,9%
O=C(Nc1cnn(-c2csc(C(=O)NC3COC3)c2)c1)Nc1c(F)cccc1Cl,enzyme activity,inhibitor,,5 µM,remaining activity,92.8%
CN(C)C1CCN(CC#Cc2nn(C3CCCC3)c3nc(NCc4ccccc4)ncc23)C1 (stereo not shown),enzyme activity,inhibitor,FRET,10 µM,inhibition,15%
O=S(=O)(NC1CCC(c2cc(F)ccc2F)(S(=O)(=O)c2ccc(Cl)cc2)CC1)C(F)(F)F (stereo not shown),cell-free assay,,competition with immobilised ligand,1 µM,remaining binding,97%
CC(C)(C)c1nc2c(s1)c1nc(N)ncc1c1ccc(NS(=O)(=O)c3c(F)cccc3F)c(F)c12,enzyme activity,inhibitor,radiometric,1 µM,remaining activity,94%
CC1=C(C#N)[C@@H](c2ccc3[nH]nc(C)c3c2)C(C#N)=C(c2ccc(Cl)cc2)N1,cell-free assay,,competition with immobilised ligand,1 µM,remaining binding,97.2%
COc1cc2ncnc(Nc3ccc(Oc4ccccc4)cc3C)c2cc1OC,enzyme activity,inhibitor,,1 µM,inhibition,3%
